PvdQ inh – blocks Pseudomonas aeruginosa PvdQ acylase activity; inhibition, % at 10 µM; purified PvdQ acylase, fluorescence plate reader; 0.063% of 340,000 active; AID 488965; in the data active = inhibition above about 30%, passing the limit was not always enough
CDK5 p35 inh – inhibitors of human CDK5/p35 kinase. Recombinant CDK5/p35, ADP-Glo luminescence, 60 min. AID 488839. inhibition, % at 10 µM. 0.01% of 330,000 active. Q00535+Q15078;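 active = highest replicate inhibition of at least 50% and at least 75% of replicates reaching 50%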
Target sequence (Q00535 whole entry, looked up): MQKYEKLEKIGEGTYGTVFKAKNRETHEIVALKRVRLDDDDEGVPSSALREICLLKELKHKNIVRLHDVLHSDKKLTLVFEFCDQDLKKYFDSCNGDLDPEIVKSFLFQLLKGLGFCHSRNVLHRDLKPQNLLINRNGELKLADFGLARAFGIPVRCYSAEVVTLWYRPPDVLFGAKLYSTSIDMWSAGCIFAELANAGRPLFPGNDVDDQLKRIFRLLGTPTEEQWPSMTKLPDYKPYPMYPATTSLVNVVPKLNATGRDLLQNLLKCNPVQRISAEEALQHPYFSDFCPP
Target sequence (Q15078 whole entry, looked up): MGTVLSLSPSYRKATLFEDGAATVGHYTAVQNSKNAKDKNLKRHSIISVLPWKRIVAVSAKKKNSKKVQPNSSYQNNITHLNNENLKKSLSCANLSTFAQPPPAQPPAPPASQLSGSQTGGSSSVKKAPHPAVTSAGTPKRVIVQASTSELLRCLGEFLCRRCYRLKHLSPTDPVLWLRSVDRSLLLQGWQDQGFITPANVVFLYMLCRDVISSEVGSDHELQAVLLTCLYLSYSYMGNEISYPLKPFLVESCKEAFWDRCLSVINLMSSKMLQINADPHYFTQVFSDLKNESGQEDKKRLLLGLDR
CAL PDZ FP-1 – inhibitors of human CAL PDZ peptide binding; 0.92% of 300,000 active; purified CAL PDZ, TMR-peptide fluorescence polarization, 1 h; inhibition, % at 24.9 µM; Q9HD26;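 active = mean inhibition of at least 30% with at least half of replicates also reaching 30%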
Dyrk1A ADPGlo – inhibitors of rat Dyrk1A kinase; ADP-Glo luminescence, NFATc1 peptide; Q63470; inhibition, % at 12.5 µM; 0.43% of 310,000 active; in the data active = inhibition above about 50%
TbMetRS inhib – Trypanosoma brucei MetRS inhibition | purified T. brucei MetRS, ATP depletion, Kinase-Glo luminescence | inhibition, % at 11.9 µM | 0.4% of 360,000 active;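 active = inhibition above a per-plate cutoff of the control wells' mean inhibition plus 3 SD, cut at about 5.5% in these data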
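assay system = parasite MetRS enzyme | timing = 15 min preincubation, 2 h reaction, all 25 °C | evaluation = percent inhibition relative to median high and low control wells | medium = HEPES buffer containing pyrophosphatase, BSA, spermine, DTT | compound = single dose, 11.9 µM final nominal, 0.9% final DMSO | detection = Kinase-Glo luminescence, ATP depletion format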
CAL PDZ FP-2 – blocks peptide binding to human CAL PDZ domain. 0.02% of 330,000 active. Q9HD26. inhibition, % at 20 µM. purified CAL PDZ, TMR-peptide fluorescence polarization, 1 h;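 active = highest replicate inhibition of at least 40%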
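material = purified tagged CAL PDZ domain construct (CerCALP) | buffer or medium = sodium phosphate/NaCl buffer pH 7.4 with TCEP, IgG, Thesit | reagent = TMR-labelled reporter peptide T*-PRC34 bound in PDZ groove | incubation = 1 h room-temperature incubation prior to read | measured by = fluorescence polarization (mP) | evaluation = percent inhibition from loss of millipolarization | control set = unlabelled peptide and DMSO controls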
Of the large screens only hits and unclear results are named; the others gave an inactive call. Compounds with a hit are over-represented: about 1.4% of the library has one in this group of screens.

C=CCn1c(-c2ccccc2OC)n[nH]c1=S	none
CC1(C(=O)Nc2ccc3[nH]ncc3c2)CCN1C(=O)Cc1ccc(-c2ccccc2)cc1 (stereo unspecified)	none (no result: PvdQ inh, CDK5 p35 inh, CAL PDZ FP-1, Dyrk1A ADPGlo, CAL PDZ FP-2)
Nc1ncnc2c1ncn2C1OCC(O)C1O (stereo unspecified)	none (no result: PvdQ inh, CDK5 p35 inh, CAL PDZ FP-1, Dyrk1A ADPGlo, CAL PDZ FP-2)
COc1ccc(OC)c(NC(=O)CSc2ccccc2)c1	CAL PDZ FP-1 54 (no result: CAL PDZ FP-2)
CCCCC(=O)N(C)c1c(CC)nc2c(OCc3cccc(Cl)c3)cccn12	none (no result: PvdQ inh, CDK5 p35 inh, CAL PDZ FP-1, Dyrk1A ADPGlo, CAL PDZ FP-2)
CC[C@@H](C)[C@@H](CO)NC(=O)[C@H]1O[C@@H](n2cnc3c(N)ncnc32)[C@H](O)[C@@H]1O	none (no result: PvdQ inh, CDK5 p35 inh, CAL PDZ FP-1, Dyrk1A ADPGlo, CAL PDZ FP-2)
COC(=O)c1cc2ccsc2n1Cc1cccc(F)c1	CAL PDZ FP-1 79 (no result: Dyrk1A ADPGlo)
Cc1ccccc1S(=O)(=O)/N=C(/Nc1c(C)n(C)n(-c2ccccc2)c1=O)c1ccccc1	CAL PDZ FP-1 40 (no result: Dyrk1A ADPGlo)
Cc1cc2c(c(=O)n1Cc1ccc3c(c1)OCO3)C(c1cccnc1)C(C#N)=C(N)O2 (stereo unspecified)	none
CCn1c(SCC(=O)N2CCCC(C)C2)nc2c1c(=O)n(C)c(=O)n2C (stereo unspecified)	CAL PDZ FP-1 active
Cc1ccccc1C(=O)c1ccccc1C(=O)c1ccccc1	CAL PDZ FP-1 86 (no result: Dyrk1A ADPGlo)
COc1ccc(OC)c(NC(=O)C2CC(C)=C(C)CC2C(=O)O)c1 (stereo unspecified)	CAL PDZ FP-1 43
Cc1noc(C)c1COc1cccc(C(=O)OC(C)C#N)c1 (stereo unspecified)	CAL PDZ FP-1 73
O=[N+]([O-])c1ccccc1N/N=C1\CC2CC=CC12 (stereo unspecified)	PvdQ inh 58.1
Cc1ccc(NC(=O)COc2ccccc2C(=O)NCCc2ccccc2)cc1	CAL PDZ FP-1 72
COc1ccc(/C=N/N2CCN(Cc3ccc(C)cc3)CC2)cc1Br	CAL PDZ FP-1 72
C[C@@H]1CN([C@@H](C)CO)C(=O)c2cc(Br)cnc2O[C@H]1CN(C)C(=O)CN1CCOCC1	none (no result: PvdQ inh, CDK5 p35 inh, CAL PDZ FP-1, Dyrk1A ADPGlo, CAL PDZ FP-2)
N#CC(c1ccc(Cl)nn1)c1ccccc1Cl (stereo unspecified)	PvdQ inh 108
CSc1nc(-c2ccccc2)[nH]c(=S)c1C(C)=O	none
Cc1nc(SCCC(=O)O)c2cc(-c3ccccc3)sc2n1	CAL PDZ FP-1 55
C=CCOc1cccn2c(N(C=O)Cc3ccc(OC)cc3)c(CC)nc12	none (no result: PvdQ inh, CDK5 p35 inh, CAL PDZ FP-1, Dyrk1A ADPGlo, CAL PDZ FP-2)
COc1cc(NC(=O)Nc2ccccc2OC)c(OC)cc1NC(=O)CN1CCCCC1	none
CC(C)=C[C@H]1C[C@H](C)[C@H]2CC[C@H](C)c3c(O[C@@H]4O[C@@H](C)[C@@H](O)[C@@H](O)[C@@H]4O)c(O)c(C)c1c32	none (no result: PvdQ inh, CDK5 p35 inh, CAL PDZ FP-1, Dyrk1A ADPGlo, CAL PDZ FP-2)
COCCSc1nnc(NC(=O)Cc2ccc(OC)cc2)s1	CAL PDZ FP-1 49
CCc1nc2ccc(C(=O)NC(C)(C)C)cn2c1N(CC)Cc1cccc(Br)c1	none (no result: PvdQ inh, CDK5 p35 inh, CAL PDZ FP-1, Dyrk1A ADPGlo, CAL PDZ FP-2)
COc1cccc(CNC(=O)[C@@H]2CCCN2C(=O)[C@H]2CCCCN2S(=O)(=O)c2ccc(OC)c(C)c2)c1	none (no result: PvdQ inh, CDK5 p35 inh, CAL PDZ FP-1, Dyrk1A ADPGlo, CAL PDZ FP-2)
O=S1(=O)CC(N2CCCCC2)CN1Cc1cn(Cc2ccc(C(F)(F)F)cc2)nn1 (stereo unspecified)	none (no result: PvdQ inh, CDK5 p35 inh, CAL PDZ FP-1, Dyrk1A ADPGlo, CAL PDZ FP-2)
CCc1nc2ccc(C(=O)NCCCN3CCCC3=O)cn2c1N(C)C(=O)c1cccc(OC)c1	none (no result: PvdQ inh, CDK5 p35 inh, CAL PDZ FP-1, Dyrk1A ADPGlo, CAL PDZ FP-2)
COC(=O)c1ccc(C(=O)OC)c(NC(=O)Cc2cccs2)c1	none (no result: PvdQ inh, CDK5 p35 inh, CAL PDZ FP-1, Dyrk1A ADPGlo, CAL PDZ FP-2)
Cc1cnc(-c2nc3ccccc3n2C(C(=O)NC(C)(C)C)c2ccccc2)cn1 (stereo unspecified)	none (no result: PvdQ inh, CDK5 p35 inh, CAL PDZ FP-1, Dyrk1A ADPGlo, CAL PDZ FP-2)
CCOC(=O)c1cnc2nc(C(F)(F)F)[nH]n2c1=O	CAL PDZ FP-1 102.7
COc1cc(NC(=O)c2ccco2)c(OC)cc1NC(=O)c1cc(OC)c(OC)c(OC)c1	CAL PDZ FP-1 97
C=CCOc1cccc(C(=O)N2CCCC(CCC(=O)NCc3ccccc3F)C2)c1 (stereo unspecified)	CAL PDZ FP-1 74
Cc1c(C(=O)C(=O)N2CCN(Cc3ccc4c(c3)OCO4)CC2)c2ccccc2n1C	none
Cc1cn([C@H]2C[C@H](O)[C@@H](/C=C/C(=O)NCCN3CCCCC3)O2)c(=O)[nH]c1=O	none (no result: PvdQ inh, CDK5 p35 inh, CAL PDZ FP-1, Dyrk1A ADPGlo, CAL PDZ FP-2)
C=CCn1c(NC(=O)c2ccco2)nc2ccccc21	CAL PDZ FP-1 94, CAL PDZ FP-2 61
CC12CN3CC(C)(CN(C1)C3c1ccc3ccccc3c1O)C2=O (stereo unspecified)	CAL PDZ FP-1 93 (no result: CAL PDZ FP-2)
Cc1cc(OCC(=O)NCc2ccccn2)c2c(C)cc(=O)oc2c1	CAL PDZ FP-1 47
COC(=O)CN(C(=O)CSc1nnc(-c2cccc(OC)c2)o1)c1ccc(OC)cc1	none
C=C(C)Cn1c2ccc(NC(=O)NCc3ccc(F)cc3)cc2c(=O)n1C	none (no result: PvdQ inh, CDK5 p35 inh, CAL PDZ FP-1, Dyrk1A ADPGlo, CAL PDZ FP-2)
COc1ccc(C(=O)NCC(=O)OCC(=O)Nc2cc([N+](=O)[O-])ccc2F)cc1	CAL PDZ FP-1 active
Cc1ccc(-n2c(CSc3nc(C)cc(C)n3)nnc2SCC(=O)NCc2ccco2)cc1	CAL PDZ FP-1 104 (no result: Dyrk1A ADPGlo)
COC(=O)[C@@]12C[C@@H](CC(=O)NCc3ccc(OC)c(OC)c3)C(=O)N(Cc3ccc4c(c3)OCO4)C1=CCC(C)(C)C2	none (no result: PvdQ inh, CDK5 p35 inh, CAL PDZ FP-1, Dyrk1A ADPGlo, CAL PDZ FP-2)
Cc1ccc(C)c(C(O)c2ncc(-c3cccc(C(F)(F)F)c3)[nH]2)c1 (stereo unspecified)	none (no result: PvdQ inh, CDK5 p35 inh, CAL PDZ FP-1, Dyrk1A ADPGlo, CAL PDZ FP-2)

Screening results deposited in PubChem BioAssay by several laboratories.
